In ChEMBL document CHEMBL6115033, “Discovery of a Pyrazolopyridinone-Based MYC Inhibitor That Selectively Engages Intracellular c-MYC and Disrupts MYC-MAX Heterodimerization” (J Med Chem, 2025):
Active and inactive are the calls of the source. The rule behind the calls is not given here.

Key:
P493-6 [1] = test: Downregulation of E2F2 mRNA expression in human P493-6 cells at 25 uM incubated for 12 hrs by qRT-PCR analysis; format: functional, cell-based
Procedure, shortened: (§1)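 Cells (500,000/well) were cultured with or without 25 µM for the indicated time. Total RNA was extracted with TRIzol and reverse-transcribed. qPCR used SYBR green with target-gene primers, reported as ΔΔCT.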

MDA-MB-468 [2] = test: Downregulation of E2F2 mRNA expression in human MDA-MB-468 cells at 25 uM incubated at 48 hrs by qRT-PCR analysis; format: functional, cell-based; procedure, shortened: as §1
MDA-MB-468 [3] = test: Induction of apoptosis in human MDA-MB-468 cells cultured as 3D spheroids assessed as inhibition of cell growth incubated for 5 days; format: functional, cell-based; conditions: time 5.0 day
Procedure, shortened: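 Cells plated at 4000 per well in low-attachment 24-well plates and grown in Mammocult medium for 48 h to form mammospheres. Spheres then exposed to 25 uM compound for 5 days, with untreated control wells. Read-out was imaging of the mammospheres formed.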

MDA-MB-468 [4] = test: Downregulation of CDK2 mRNA expression in human MDA-MB-468 cells at 25 uM incubated at 48 hrs by qRT-PCR analysis; format: functional, cell-based; procedure, shortened: as §1
P493-6 [5] = test: Downregulation of CDK2 mRNA expression in human P493-6 cells at 25 uM incubated for 12 hrs by qRT-PCR analysis; format: functional, cell-based; procedure, shortened: as §1
MDA-MB-468 [6] = test: Downregulation of MYC level in human MDA-MB-468 cells at 50 uM incubated for 24 hrs in presence of MG132 by Western blot analysis; format: functional, cell-based; conditions: in the assay text read “Stabilization of MYC protein level” for “Downregulation of MYC level”
Procedure, shortened: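 MDA-MB-468 cells were pretreated with 30 µM MG132 for 1 h, then exposed to graded concentrations or DMSO for 24 h. MYC was read by western blot.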

MDA-MB-468 [7] = test: Downregulation of E2F1 mRNA expression in human MDA-MB-468 cells at 25 uM incubated at 48 hrs by qRT-PCR analysis; format: functional, cell-based; procedure, shortened: as §1
[8] = Induction of apoptosis in human P493-6 cells assessed as viable cells at 50 uM incubated for 24 hrs by Annexin V/PI staining based flow cytometry analysis (reference value: 90.8%); format: functional; conditions: read-out: Activity
P493-6 [9] = test: Downregulation of SKP2 mRNA expression in human P493-6 cells at 25 uM incubated for 12 hrs by qRT-PCR analysis; format: functional, cell-based
Procedure, shortened: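 P493-6 cells seeded at 500,000 per well and cultured with or without 25 uM compound for the indicated time. Total RNA extracted with TRIzol. Reverse transcription at 25 °C for 10 min, 37 °C for 120 min, then 85 °C for 5 min. SYBR green qPCR used primers for MYC target genes. Relative mRNA expressed as ΔΔCT.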

MDA-MB-468 [10] = test: Downregulation of CDC25C mRNA expression in human MDA-MB-468 cells at 25 uM incubated at 48 hrs by qRT-PCR analysis; format: functional, cell-based; procedure, shortened: as §1
[11] = target: T1, c-Myc/c-Max (Homo sapiens) (UniProt P01106+P61244); test: Disruption of MYC-MAX heterodimerization in human MDA-MB-468 cells incubated for 12 hrs; format: cell-based
Procedure, shortened: (§2)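 Cells were given 25 µM or DMSO for 0, 3, 5 and 12 h. Cytoplasmic and nuclear lysate fractions were pooled. 2 mg protein was immunoprecipitated with MYC antibody overnight, then protein A/G beads for 4 h at 4 °C. Bound MAX was detected by western blot and quantified relative to MYC; MAX input was also measured.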

P493-6 [12] = test: Antiproliferative activity against tetracycline-treated human P493-6 cells expressing MYC assessed as inhibition of cell proliferation at 25 uM incubated for 96 hrs by cell titer glo assay; format: functional, cell-based
Procedure, shortened: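 P493-6 cells, either untreated (high MYC) or MYC-off after 0.1 µg/mL tetracycline for 72 h, were exposed to 25 µM for 96 h. Read-out was % survival by CellTiter-Glo luminescence. Mean ± SD, n = 6, unpaired t-test.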

MDA-MB-231 = test: Antiproliferative activity against human MDA-MB-231 cells assessed as cell viability incubated for 96 hrs by MTT assay; format: functional, cell-based; conditions: MDA-MB-231, 96 h
Procedure, shortened: (§3)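 Adherent cells (2000/well) attached overnight, then exposed to compounds at 0.14–100 µM for 96 h in DMEM with 10% FBS. MTT at 0.5 mg/mL for 4 h in the dark, formazan dissolved in DMSO, absorbance at 570 nm. Compounds were freshly prepared in DMSO, with DMSO below 1%.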

[13] = target: Myc proto-oncogene protein (Homo sapiens) (UniProt P01106); test: Binding affinity to MYC in human P493-6 cells assessed as thermal stabilization by measuring melting temperature at 25 uM measured for 2 hrs by CETSA analysis
[14] = target: T1, c-Myc/c-Max (Homo sapiens); test: Disruption of MYC-MAX interaction in human MDA-MB-468 cells at 25 uM incubated for 3 to 12 hrs by Western blot analysis; format: cell-based; conditions: time 3-12 hrs; procedure, shortened: as §2
[15] = Toxicity in mouse implanted with human MDA-MB-468 cells assessed as change in body weight at 10 mg/kg, po; format: organism-based; conditions: in vivo
[16] = target: T1, c-Myc/c-Max (Homo sapiens); test: Disruption of MYC-MAX heterodimerization in human P493-6 cells incubated for 12 hrs; format: cell-based; procedure, shortened: as §2
MDA-MB-468 [17] = test: Induction of apoptosis in human MDA-MB-468 cells assessed as effect on caspase-3 level at 50 uM incubated for 24 hrs
MDA-MB-468 [18] = test: Downregulation of SKP2 mRNA expression in human MDA-MB-468 cells at 25 uM incubated at 48 hrs by qRT-PCR analysis; format: functional, cell-based; procedure, shortened: as §1
MDA-MB-468 [19] = test: Induction of apoptosis in human MDA-MB-468 cells assessed as effect on PARP level at 50 uM incubated for 24 hrs
MDA-MB-468 [20] = test: Downregulation of CDK2 mRNA expression in human MDA-MB-468 cells at 25 uM incubated for 12 hrs by qRT-PCR analysis; format: functional, cell-based; procedure, shortened: as §1
[21] = target: T1, c-Myc/c-Max (Homo sapiens); test: Disruption of MYC-MAX interaction in human P493-6 cells at 25 uM incubated for 3 to 12 hrs by Western blot analysis; format: cell-based; conditions: time 3-12 hrs; procedure, shortened: as §2
[22] = target: T1, c-Myc/c-Max (Homo sapiens); test: Disruption of MYC-MAX interaction in human MDA-MB-468 cells assessed as reduction in myc level at 25 uM; format: cell-based
[23] = Induction of apoptosis in human P493-6 cells assessed as late apoptotic cells at 50 uM incubated for 24 hrs by Annexin V/PI staining based flow cytometry analysis (reference value: 6.52 %); format: functional
P493-6 [24] = test: Downregulation of CCNA2 mRNA expression in human P493-6 cells at 25 uM incubated for 12 hrs by qRT-PCR analysis; format: functional, cell-based; procedure, shortened: as §1
MDA-MB-468 [25] = test: Downregulation of CDK1 mRNA expression in human MDA-MB-468 cells at 25 uM incubated for 12 hrs by qRT-PCR analysis; format: functional, cell-based; procedure, shortened: as §1
P493-6 [26] = test: Downregulation of CDK1 mRNA expression in human P493-6 cells at 25 uM incubated for 12 hrs by qRT-PCR analysis; format: functional, cell-based; procedure, shortened: as §1
MCF7 = test: Antiproliferative activity against human MCF7 cells assessed as cell viability incubated for 96 hrs by MTT assay; format: functional, cell-based; conditions: MCF7, 96 h; procedure, shortened: as §3

T1 sequence (P01106 whole entry): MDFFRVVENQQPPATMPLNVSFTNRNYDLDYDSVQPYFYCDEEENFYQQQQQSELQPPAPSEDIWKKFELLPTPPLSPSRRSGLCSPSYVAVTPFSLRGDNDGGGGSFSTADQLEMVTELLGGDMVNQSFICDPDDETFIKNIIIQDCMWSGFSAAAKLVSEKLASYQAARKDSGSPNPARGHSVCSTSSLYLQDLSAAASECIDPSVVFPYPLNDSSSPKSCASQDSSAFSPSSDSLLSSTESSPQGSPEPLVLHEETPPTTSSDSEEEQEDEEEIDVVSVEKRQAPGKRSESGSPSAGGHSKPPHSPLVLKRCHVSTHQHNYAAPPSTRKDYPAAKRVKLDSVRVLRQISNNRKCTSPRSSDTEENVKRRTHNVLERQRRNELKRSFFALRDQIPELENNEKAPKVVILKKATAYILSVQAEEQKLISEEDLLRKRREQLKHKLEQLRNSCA
T1 sequence (P61244 2-160 partner limits assumed): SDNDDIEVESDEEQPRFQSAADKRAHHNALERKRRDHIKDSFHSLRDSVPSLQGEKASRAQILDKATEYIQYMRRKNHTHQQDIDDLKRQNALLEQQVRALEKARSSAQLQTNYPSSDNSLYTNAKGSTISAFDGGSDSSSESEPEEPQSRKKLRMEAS
Sequence of Myc proto-oncogene protein (Homo sapiens) (P01106 whole entry): as the sequence (P01106 whole entry) above

N#Cc1cc2c(-c3ccc(Cl)cc3)nn(-c3ccccc3)c2[nH]c1=O
Activity (P493-6 [1]): Active
Activity (MDA-MB-468 [2]): Active
Activity (MDA-MB-468 [3]): Active
Activity (MDA-MB-468 [4]): Active
Activity (P493-6 [5]): Active
Activity (MDA-MB-468 [6]): Active
Activity (MDA-MB-468 [7]): Active
viability at 50 µM [8]: 77.2%
Activity (P493-6 [9]): Active
Activity (MDA-MB-468 [10]): Active
Activity [11]: Active
Activity (P493-6 [12]): Active
IC50 (MDA-MB-231): 10.6 µM
Tm [13]: 35 °C
Activity [14]: Active
Activity [15]: Non-toxic
Activity [16]: Active
Activity (MDA-MB-468 [17]): Active
Activity (MDA-MB-468 [18]): Active
Activity (MDA-MB-468 [19]): Active
Activity (MDA-MB-468 [20]): Active
Activity [21]: Active
Activity [22]: Active
Activity [23]: 17.6%
Activity (P493-6 [24]): Active
Activity (MDA-MB-468 [25]): Active
Activity (P493-6 [26]): Active
IC50 (MCF7): 39.4 µM
